# According to PMC8530978 (Bioorganic chemistry, 2021):
# Assays:
# [1] = test system: acetylation of SMC3 in HeLaM cells; assay: Western blot of SMC3 acetylation in HeLaM cells; format: cell-based; conditions: overnight treatment
# Procedure, shortened: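 Acetylated SMC3 detected by immunoblot with an anti-acetyl-SMC3 antibody, HRP-conjugated secondary antibody and enhanced chemiluminescence, imaged on film.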
# HeLaM cells [2] = assay: Phase contrast time lapse microscopy, mitotic duration; format: cell-based; conditions: asynchronous HeLaM cells, images every 12 min
# [3] = test system: mitotic spindle of HeLaM cells; format: cell-based; conditions: compound 10 μM + MG132 + ZM447439 (DMSO+MG132+ZM447439 3%)
# [4] = test system: NCI sixty human tumor cell line panel; assay: NCI sixty human tumor cell line panel, single dose 10 μM; format: cell-based; conditions: Homo sapiens, read-out: Mean % growth at 10 μM
# HCT 116 cells = assay: MTS reduction assay, antiproliferative activity on HCT 116; format: cell-based; conditions: Homo sapiens, HCT-116, 96 h
# Procedure, shortened: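 HCT116 cells grown in McCoy's 5A with 10% FBS (37 °C, 5% CO2), seeded at 3 × 10^3/well in triplicate and left to adhere overnight. Exposed to test compound at 0.01–100 μM, or DMSO, for 96 h. MTS reagent added for 2 h at 37 °C; absorbance read at 490 nm. Curves of log(concentration) vs response fitted with a variable Hill slope.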
# [5] = test system: purified HDAC isoforms (HDAC1, 2, 3, 8 and HDAC6); assay: Single concentration; format: biochemical; conditions: 100 μM, HDAC1, 2, 3, 8 and 6
# Procedure, shortened: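 Recombinant HDAC1, 2, 3, 6 or 8 (1 μL of enzyme stock at 3, 1, 30, 35 or 70 ng/μL respectively) in HDAC-Glo buffer, incubated 3 h at room temperature with test compound in DMSO. HDAC-Glo reagent then added; luminescence read every 3 min for 30 min. Peak signal corrected against a no-enzyme background and divided by the no-inhibitor signal to give % activity remaining.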
# [6] = test system: histone H3 acetylation and tubulin acetylation in HCT116 cells; assay: Western blot of histone H3 and tubulin acetylation in HCT116 cells; format: cell-based, human; conditions: HCT116, 24 h, IPEs up to highest concentration 25 μM
# Procedure, shortened: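 HCT116 cells (2 × 10^6 per T-25 flask) adhered overnight, then given test compound at 1, 10 or 25 μM, or DMSO, for 24 h. Lysed in RIPA; protein measured by BCA. Acetyl-histone H3 and acetyl-tubulin immunoblotted, detected with fluorescent secondary antibodies on an Odyssey scanner.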
# [7] = test system: HDAC8-null and control HCT116 cells; assay: Cytotoxicity in HDAC8-null versus control HCT116 cells; format: cell-based, human; conditions: 10 μM
# HeLaM cells [8] = assay: Flow cytometry cell cycle analysis; format: cell-based
# Procedure, shortened: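 5 × 10^5 HeLaM cells plated, treated next day with test compound or DMSO for 24, 48 or 72 h. All cells (floating and attached) collected and fixed in 70% ethanol (final). […] 10 μg/ml, 30 min, 37 °C, then propidium iodide in PBS + 2% FBS. SubG1 gated; subG1 excluded before modeling live-cell cycle distribution.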
# [9] = target: tubulin heterodimers, purified from porcine brain (Sus scrofa, UniProt P02554); assay: Turbidity-based tubulin polymerization assay; format: biochemical; conditions: for Vmax of tubulin polymerization: 37 °C, exponential phase (DMSO 10 mOD/min)
# Chain of tubulin heterodimers, purified from porcine brain (P02554 whole entry): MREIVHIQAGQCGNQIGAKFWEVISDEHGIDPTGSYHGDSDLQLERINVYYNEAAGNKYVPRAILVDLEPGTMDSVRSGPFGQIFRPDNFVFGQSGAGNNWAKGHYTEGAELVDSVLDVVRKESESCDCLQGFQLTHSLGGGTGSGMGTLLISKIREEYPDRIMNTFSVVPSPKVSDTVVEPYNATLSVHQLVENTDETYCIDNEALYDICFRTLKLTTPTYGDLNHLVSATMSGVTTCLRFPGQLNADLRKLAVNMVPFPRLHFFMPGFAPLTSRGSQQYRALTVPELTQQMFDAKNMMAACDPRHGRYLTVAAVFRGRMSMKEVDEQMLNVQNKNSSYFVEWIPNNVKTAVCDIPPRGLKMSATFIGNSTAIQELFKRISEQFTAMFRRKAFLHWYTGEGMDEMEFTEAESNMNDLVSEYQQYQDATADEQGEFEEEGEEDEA
# Chain of tubulin heterodimers, purified from porcine brain (P02550 whole entry partner): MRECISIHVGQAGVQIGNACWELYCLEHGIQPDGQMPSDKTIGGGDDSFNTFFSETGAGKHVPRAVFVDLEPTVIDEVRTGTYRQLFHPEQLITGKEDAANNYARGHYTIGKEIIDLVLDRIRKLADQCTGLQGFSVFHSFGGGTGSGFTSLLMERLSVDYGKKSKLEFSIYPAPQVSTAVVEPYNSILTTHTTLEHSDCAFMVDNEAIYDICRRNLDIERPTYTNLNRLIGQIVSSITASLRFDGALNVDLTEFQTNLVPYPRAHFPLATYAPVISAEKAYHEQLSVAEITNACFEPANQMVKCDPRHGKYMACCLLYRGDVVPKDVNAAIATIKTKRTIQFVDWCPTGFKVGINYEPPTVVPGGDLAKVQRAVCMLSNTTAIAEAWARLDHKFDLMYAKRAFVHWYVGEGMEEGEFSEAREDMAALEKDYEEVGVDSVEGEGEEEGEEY
# [10] = test system: HeLaM cells expressing mcherry-α-tubulin; assay: Spindle reassembly after recovery from cold shock; format: cell-based; conditions: 8 minutes post-rewarming, versus control
# Procedure, shortened: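 HeLaM clone stably expressing mCherry-α-tubulin, treated with test compound or DMSO for 30 min at 37 °C, chilled 30 min at 4 °C, then rewarmed at 37 °C. Fixed at 0, 4, 8 and 20 min after rewarming; wide-field fluorescence imaging. Four repeats, 10–30 cells per condition per experiment. Blinded 8-min images scored, and spindle outlines traced to quantify morphology.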
# HeLaM cells [11] = assay: Chromosome drops to determine mitotic index; format: cell-based; conditions: 10 μM, after release from thymidine block
# Procedure, shortened: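 HeLaM cells held in S phase with a single 2 mM thymidine block overnight, washed in PBS and released into test compound for about 9 h, then given ZM447439 for 90 min. Attached and floating cells were pooled, trypsinized, swollen in 0.075 M KCl (10 min, 37 °C), fixed in methanol:acetic acid 3:1 and dropped onto slides. DAPI stain. Mitotic index scored blinded over at least three experiments.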
SMILES,SMC3 acetylation [1],mitotic duration / mitotic arrest (HeLaM cells [2]),spindle collapse [3],activity at 10 µM [4],GI50 (HCT 116 cells),"activity remaining, each HDAC isoform [5]",global histone H3 acetylation and tubulin acetylation [6],cell killing of parental and HDAC8-null cells [7],"cells in G2/M (HeLaM cells [8]; 48 hours, subG1 excluded (DMSO 10%))",subG1 population (HeLaM cells [8]; 72 hr post treatment (DMSO 14%)),Vmax of tubulin polymerization ([9]; 10 μM compound),Vmax of tubulin polymerization ([9]; 50 μM compound),"microtubule depolymerization upon cooling ([9]; 50 μM, cooling to ~15°C)",abnormal spindles [10],mitotic arrest (mitotic index) (HeLaM cells [11])
"COc1ccc(Cn2ccc3ccc(C(=O)NO)cc32)cc1 [PCI34051, reference compound]",an increase in SMC3 acetylation,1.5 h,did not produce the same aberrant spindle,–,–,–,–,–,–,–,–,–,–,–,–
"O=C(Cc1ccc(/C=C/C(=O)c2ncc[nH]2)cc1)Nc1ccc(F)cc1 [IPE-7, (E)-2-(4-(3-(1H-Imidazol-2-yl)-3-oxoprop-1-en-1-yl)phenyl)-N-(4-fluorophenyl)acetamide]",no effect on SMC3 acetylation,–,97%,27.5%,6.95 µM,20–80%,no increase in global histone acetylation or tubulin acetylation,both parental and HDAC8-null cells were killed,36%,58%,5.5 mOD/min,4.5 mOD/min,Depolymerization was accelerated,significantly more abnormal spindles,arrested cells in mitosis
